Usually inhibition stands for how much of the control response was suppressed. Read a high inhibition as strong suppression. The pIC50 is the negative decadic logarithm of the IC50, by convention in mol/L.

Assay [1] is described as follows: In vitro percentage inhibition of formation of DNPH-reactive carbonyl groups in BSA exposed to fructose at 1 mM concentration. In kind it is functional. The procedure, abridged: (§1)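 Bovine serum albumin (fraction V, essentially fatty acid free) incubated with fructose for 28 days. Compounds given as potassium salts in water; trolox as reference.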
Assay [2] in a line: In vitro percentage inhibition of glycation-induced fluorescence changes of BSA at 1 mM concentration. Type of assay: functional. Put shortly:
as §1

Assay [3] in a line: In vitro percentage inhibition of formation of DNPH-reactive carbonyl groups in BSA exposed to fructose at 5 mM concentration. In kind it is functional. The procedure, abridged:
as §1

Assay [4] addresses Aldo-keto reductase family 1 member B1 (Rattus norvegicus) (UniProt P07943). As to the kind of experiment: In vitro percentage inhibition of rat lens aldose reductase at 10E-6 M concentration. Put shortly:
(§2)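 Rat lens (Fischer-344, both sexes) aldose reductase, assayed by spectrophotometric monitoring of NADPH oxidation. Compounds dissolved in 0.2 M NaHCO3. Inhibition at a single concentration, triplicate determinations.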

Assay [5] is described as follows: In vitro percentage inhibition of formation of DNPH-reactive carbonyl groups in BSA exposed to fructose at […] concentration. In kind it is functional.
The nature of assay [6]: In vitro percentage inhibition of glycation-induced fluorescence changes of BSA at […] concentration. In kind it is functional.
The target in assay [7] is Aldo-keto reductase family 1 member B1 (Rattus norvegicus) (UniProt P07943). As to the kind of experiment: In vitro percentage inhibition of rat lens aldose reductase at 10E-5 M concentration. The procedure, abridged: as §2
The target in assay [8] is Aldo-keto reductase family 1 member B1 (Rattus norvegicus, UniProt P07943). Briefly: In vitro inhibitory activity of compound against rat lens aldose reductase.
Assay [9] in a line: In vitro percentage inhibition of glycation-induced fluorescence changes of BSA at 5 mM concentration. In kind it is functional. The procedure, abridged:
as §1

Assay [10] concerns the target Aldo-keto reductase family 1 member B1 (Rattus norvegicus) (UniProt P07943). As to the kind of experiment: In vitro percentage inhibition of rat lens aldose reductase at 10E-7 M concentration. The procedure, abridged: as §2

pIC50: −log10 of the molar value.

For `Cc1c(C)c2c(c(C)c1O)CCC(C)(C(=O)O)O2` (centres undefined), the values for the inhibition in [1] and in assay [2] were 36% and 59%, respectively.

With `O=C(O)Cn1ccc(C(=O)c2ccccc2)c1`, the inhibition stood at 67% in assay [3]; 37% in [4]; 28% in [1]; 51% in [5]; 67% in assay [6]; 78% in assay [7]. The inhibition in assay [2] amounted to 48%; in assay [9], 81%. This compound also had a pIC50 in assay [8] of 5.71.

With `Oc1c(F)cc(-n2cccc2)cc1F`, the figures for the inhibition in assay [4] and in [7] were 13% and 24%, respectively. In [8], this compound had a pIC50 of 4.63.

For the compound `O=C(c1ccccc1)c1ccn(-c2cc(F)c(O)c(F)c2)c1`, the inhibition in [3] is 61%; in assay [4], 68%; in [1], 48%; in assay [5] it was 55%; in assay [6], 68%; in assay [7], 88%. The inhibition was found to be 64% in assay [2], 29% in assay [10] and 74% in [9]. The negative logarithm of the IC50 (pIC50) in [8] is 6.40.

The values above are taken from ChEMBL document CHEMBL1148454, “[1-(3,5-difluoro-4-hydroxyphenyl)-1H-pyrrol-3-yl]phenylmethanone as a bioisostere of a carboxylic acid aldose reductase inhibitor” (J Med Chem, 2004).
